Bioassay records deposited in PubChem by several laboratories.
Hits are enriched below; roughly 4.1% of the tested compounds scored in any of these assays.
hERG protect = hERG rescue from dofetilide block, primary screen, cell-based, CHO-hERG, FluxOR thallium flux, dofetilide IC70; activation (rescue from dofetilide block), less the hit threshold, % at 10 µM; actives 0.51% (n = 310,000); Voltage-gated inwardly rectifying potassium channel KCNH2 (Homo sapiens), Q12809; dofetilide IC70 present;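 active means activation above the mean of controls blocked by dofetilide plus 5 SD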;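 further: thallium influx through hERG after potassium depolarization seen as dye fluorescence rise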
KCNK9 block = KCNK9 potassium channel inhibitors, primary screen, HEK293 cells, thallium flux | actives 1.2% (n = 310,000) | Potassium channel subfamily K member 9 (Homo sapiens), Q9NPC2 | AID 488922, 2010 | B-score at 10 µM | FluxOR thallium flux fluorescence; active compounds read low;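 active means ratio B-score over 3 SD below the library mean, with starting fluorescence within 5 SD of its mean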;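 further: negative B-score means less thallium flux so channel inhibition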
KCC2 mod = KCC2 cotransporter modulators, thallium flux, primary screen, cell-based, HEK293 KCC2, FluoZin-2 fluorescence, MLSMR; KCC2 cells, thallium flux FluoZin-2 fluorescence; AID 1456, 2008; actives 2.2% (n = 190,000); B-score of Tl+ flux slope (higher = more flux/activation; lower = inhibition) at 10 µM;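 active means thallium flux slope and its plate-corrected score both differing from the plate sample mean at a set confidence after two filtering rounds, in either direction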;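 further: slope of fluorescence scaled to starting intensity during 10 to 20 s after thallium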
Target sequence (Q9H2X9 whole entry, looked up): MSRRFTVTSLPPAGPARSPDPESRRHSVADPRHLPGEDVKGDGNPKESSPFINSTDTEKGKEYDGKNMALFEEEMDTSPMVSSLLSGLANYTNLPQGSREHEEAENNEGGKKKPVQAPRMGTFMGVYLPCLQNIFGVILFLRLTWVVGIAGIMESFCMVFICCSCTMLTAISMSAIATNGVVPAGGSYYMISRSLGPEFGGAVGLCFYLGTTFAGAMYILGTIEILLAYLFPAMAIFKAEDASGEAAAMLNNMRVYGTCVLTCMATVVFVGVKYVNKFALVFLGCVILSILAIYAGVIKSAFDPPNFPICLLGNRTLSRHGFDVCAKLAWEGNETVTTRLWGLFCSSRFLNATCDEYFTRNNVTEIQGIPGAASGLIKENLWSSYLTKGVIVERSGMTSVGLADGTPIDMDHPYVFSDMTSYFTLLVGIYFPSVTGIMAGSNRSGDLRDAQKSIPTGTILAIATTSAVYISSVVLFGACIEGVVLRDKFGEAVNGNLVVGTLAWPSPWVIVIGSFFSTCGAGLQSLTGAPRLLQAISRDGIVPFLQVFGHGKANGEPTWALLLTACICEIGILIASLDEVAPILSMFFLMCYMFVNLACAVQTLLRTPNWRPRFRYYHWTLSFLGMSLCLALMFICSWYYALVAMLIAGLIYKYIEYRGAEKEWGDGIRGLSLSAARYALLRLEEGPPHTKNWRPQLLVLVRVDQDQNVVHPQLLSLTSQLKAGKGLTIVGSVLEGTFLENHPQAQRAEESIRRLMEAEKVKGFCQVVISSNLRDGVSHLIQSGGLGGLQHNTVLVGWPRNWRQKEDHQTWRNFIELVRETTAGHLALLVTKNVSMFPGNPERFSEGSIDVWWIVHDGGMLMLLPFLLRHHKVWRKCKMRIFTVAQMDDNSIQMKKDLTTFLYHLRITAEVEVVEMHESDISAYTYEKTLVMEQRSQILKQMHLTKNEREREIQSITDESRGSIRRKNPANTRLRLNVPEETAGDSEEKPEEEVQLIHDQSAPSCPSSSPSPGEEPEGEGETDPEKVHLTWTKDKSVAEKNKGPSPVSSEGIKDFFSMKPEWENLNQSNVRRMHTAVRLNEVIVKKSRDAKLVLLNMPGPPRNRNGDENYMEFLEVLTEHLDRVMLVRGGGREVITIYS
KCNK3 inh = human KCNK3 channel inhibitors, primary screen, CHO cells, FluxOR thallium flux, B-score; actives 0.84% (n = 340,000); FluxOR fluorescence; active compounds read low; AID 602410, 2012; B-score at 10 µM;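 active means B-score under library mean minus 4 SD, starting fluorescence ratio at most library mean plus 5 SD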;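 further: more negative B-score means stronger inhibition of thallium flux through KCNK3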
KCNQ1 pot = potentiators or activators of KCNQ1 channel, primary screen, cell-based, thallium flux, high-throughput; Potassium voltage-gated channel subfamily KQT member 1 (Homo sapiens), P51787; CHO-K1 KCNQ1, thallium flux FluxOR fluorescence; active compounds read high; B-score at 10 µM; actives 0.35% (n = 310,000); AID 2648, 2010;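 active means fluorescence ratio B-score, a plate-corrected score, at least three library SD, with initial intensity B-score within 5 SD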
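Assay system: CHO-K1 cells stably expressing KCNQ1. Medium: assay buffer for compound exposure, DMSO matched across wells. Timing: 37 °C overnight plating, 90-min dark dye load, 20-min compound pretreatment. Signal: kinetic FluxOR fluorescence, 10 s baseline plus 110 s post-stimulus.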
KCNQ1 inh = inhibitors of human KCNQ1 channel, primary screen, cell-based, thallium flux, high-throughput | CHO-K1 KCNQ1, FluxOR thallium flux fluorescence; active compounds read high | B-score at 10 µM | actives 1.3% (n = 310,000);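 active means compounds whose thallium flux B-score, printed positive for inhibition, exceeds three library SD while starting fluorescence stays within three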;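 further: channel opened by potassium depolarization with thallium stimulus after 20 min compound exposure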
KCNK3 confirm = retest of human KCNK3 channel inhibitors, confirmation, CHO cells, FluxOR thallium flux, triplicate | ratio percent of control, % at 10 µM | actives 99% (n = 2,400) | AID 651638, 2012 | FluxOR fluorescence; 0% buffer, 100% carvedilol maximal block | shares compounds with KCNK3 inh;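 active means ratio percent of control, averaged over triplicates, above buffer control mean plus 5 SD, cut at about 64% in these data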;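 further: ratio is the fluorescence rise from min to max over baseline after thallium stimulus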
KCNK3 noninduced = thallium flux inhibition in non-induced cells, primary screen, counter-screen for KCNK3 inhibitor project, cell-based, non-induced KCNK3 line, FluxOR thallium, triplicate. shares compounds with KCNK3 inh. non-induced KCNK3 parental cells; active compounds read low. thallium flux ratio (lower = more inhibition) at 10 µM. actives 40% (n = 2,400). AID 651747, 2012;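 active means thallium flux ratio, averaged over three wells, more than 5 SD below the buffer control mean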;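 further: host cells are CHO cells without KCNK3 induction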
A number is an active result; . = inactive; / = not tested or not shown.

SMILES	hERG protect	KCNK9 block	KCC2 mod	KCNK3 inh	KCNQ1 pot	KCNQ1 inh	KCNK3 confirm	KCNK3 noninduced
CC(C)CC(c1nnnn1Cc1ccco1)N1CCN(c2cccc(Cl)c2)CC1 (centres undefined)	.	.	.	-10	.	.	126	.
NS(=O)(=O)c1ccc(CNC(=O)Cc2ccsc2)cc1	.	.	/	.	.	.	/	/
CCCCn1nc(NC(=O)c2cccs2)c2cc3ccccc3nc21	.	.	/	-9.53	.	.	117.7	0.14
CC(C)(C)NC(=O)CN1CCCN(C(=O)c2cccc(S(=O)(=O)N3CCc4ccccc43)c2)CC1	/	/	/	.	/	/	/	/
Cc1cccc(C(CC(=O)NCc2ccco2)c2ccccc2)c1O (centres undefined)	.	.	.	-9	.	.	110	.
COCCCN(C(=O)Cc1coc2cc(C)c(C)cc12)c1c(N)n(Cc2ccccc2)c(=O)[nH]c1=O	.	.	/	.	.	.	/	/
CCN(Cc1ccc(OC)c(F)c1)C(=O)c1oc2ccccc2c1COC	.	.	/	-14	.	.	94	.
COc1cc(/C=C(\C#N)c2nc3ccccc3[nH]2)cc(OC)c1O	.	.	/	-16.1	.	.	.	.
CC(C)(C)c1cc(C(=O)NNc2cc(C(F)(F)F)ccc2Cl)n(Cc2ccccc2)n1	.	.	.	-18.5	.	8	139.0	0.131
NNC(=O)c1ccc(CSc2cccc3cccnc23)cc1	.	.	.	.	.	.	/	/
CCS(=O)(=O)c1ccc(O)c(NC(=O)c2ccc(S(=O)(=O)N3CCCCCC3)cc2)c1	/	/	/	.	/	/	/	/
COc1ccc(S(=O)(=O)N2CCOC2CNC(=O)C(=O)NCCCN2CCOCC2)cc1 (centres undefined)	.	.	/	.	.	.	/	/
Cc1ccc2oc(=O)n(CCCOc3ccccc3C)c2c1	.	.	.	-10.9	.	.	120.7	0.142
CC(Oc1ccccc1)C(=O)Nc1ccc(F)c(S(=O)(=O)N2CCOCC2)c1 (centres undefined)	/	/	/	.	/	/	/	/
CCOC(=O)CSc1nc2c(c(-c3ccc(C)o3)c1C#N)CCCC2	.	.	.	-9.32	.	.	97.7	.
COc1ccc(OC)c(-c2csc(NC(=O)Cc3ccccc3)n2)c1	.	.	/	-9.44	.	.	125.0	0.148
COC(=O)NC(=S)Nc1ccc(Oc2ccc(Cl)cc2)c(Cl)c1	.	.	/	.	.	.	/	/
CCOC(=O)C1=C(C)N=c2s/c(=C/c3cccc([N+](=O)[O-])c3O)c(=O)n2C1c1ccccc1 (centres undefined)	.	.	/	-12.2	.	13	124.0	0.103
CN1C(=O)[C@@H]2[C@H](C1=O)[C@@H]1C(=O)Nc3ccccc3C(=O)N1[C@@H]2c1cccc(Br)c1	.	.	/	.	.	.	/	/
CCOc1ccccc1/C=N/N1CCN(Cc2ccccc2)CC1	.	.	/	-11.1	.	.	83.3	.
O=C(NCCSc1c[nH]c2ccccc12)c1c(F)cccc1F	.	.	.	-10.3	.	.	101.3	.
Cc1cc(C)c2nc3sc(C(=O)N4CCOCC4)c(N)c3cc2c1	.	.	.	-10.7	.	.	115.0	0.133
CC1=NN(c2ccccc2)C(=O)/C1=C\c1c(C)[nH]n(-c2ccccc2)c1=O	.	.	.	.	.	.	/	/
Clc1cccc(Cl)c1COn1nnc2ccccc21	.	.	.	.	.	.	/	/
O=C(Nc1ccc2nc(-c3cccs3)[nH]c2c1)c1ccco1	.	.	.	-10.2	.	.	81.3	.
SMILES	hERG protect	KCNK9 block	KCC2 mod	KCNK3 inh	KCNQ1 pot	KCNQ1 inh	KCNK3 confirm	KCNK3 noninduced
CCCCCSc1nc(N2CCOCC2)c2c(c1C#N)CC(C)(C)OC2	.	.	.	-9.01	.	.	104.7	0.145
Cc1ccc(C(=O)Nc2ccccc2N2CCCCC2)cc1[N+](=O)[O-]	.	.	.	.	.	.	/	/
Cc1noc(C)c1CSCC(=O)Nc1nc2c(F)cc(F)cc2s1	/	/	/	.	/	/	/	/
COc1ccc2c(c1OC)C(=O)N(c1cccc(NC(C)=O)c1)C2	.	.	/	.	.	.	/	/
Cc1nn(-c2ccc(Cl)c(Cl)c2)c(=O)c2ccccc12	.	.	.	-11.3	.	.	105.0	.
Cn1c(=O)[nH]c2ncn(C)c2c1=O	.	.	/	.	.	.	/	/
Fc1cccc(-c2cc3nc(-c4ccccc4)cc(N4CCC5(CC4)OCCO5)n3n2)c1	.	.	.	.	.	.	/	/
CCOC(=O)c1c(NC(=O)C2COc3ccccc3O2)sc(C)c1C (centres undefined)	.	.	.	-8.8	.	.	107	0.14
C=CS(=O)(=O)c1sc(Cl)c(N2CCOCC2)c1[N+](=O)[O-]	.	.	-3.64	-8.98	11	.	125.3	0.122
COc1ccc(/C=C2\OC(=S)N(C)C2=O)cc1	.	.	/	.	.	.	/	/
COc1ccc(NC(=O)c2ccccc2-c2ccc(C(F)(F)F)cc2)cc1S(=O)(=O)N1CCOCC1	.	.	.	.	.	.	/	/
COC(=O)c1sccc1NC(=O)Nc1cc(OC)ccc1OC	.	.	/	.	.	.	/	/
Cc1ccc(S(=O)(=O)N2CCN(S(C)(=O)=O)C2C)cc1 (centres undefined)	.	.	/	.	.	.	/	/
Cc1ccc(/C=C/c2nnc(-c3cccs3)o2)cc1	.	.	.	-8.8	.	.	84	.
Cc1ccc(S(=O)(=O)N2CCN(C3CC(=O)N(Cc4ccccc4)C3=O)CC2)cc1C (centres undefined)	.	.	.	.	.	.	/	/
CN(C)C(CNC(=O)c1ccc2nccnc2c1)c1ccco1 (centres undefined)	/	/	/	.	/	/	/	/
COC(=O)C(C)Sc1nc2ccsc2c(=O)n1Cc1ccccc1 (centres undefined)	.	.	/	-9.42	.	.	93.7	.
O=C1/C(=C\c2cccc([N+](=O)[O-])c2O)SC(=S)N1Cc1ccccc1	.	.	/	.	.	.	/	/
O=C1COc2ccc(C(=O)COC(=O)COc3ccccc3[N+](=O)[O-])cc2N1	.	.	.	.	.	.	/	/
Cc1ccc(C(=O)Nc2ccc(Br)c(C(F)(F)F)c2)cc1	.	.	.	-9.26	.	.	119.7	.
O=C(COc1ccccc1)NC(=S)Nc1ccc2c3c(cccc13)CC2	.	.	/	.	.	.	/	/
CCN1CCN(CC(=O)N2N=C(c3cccs3)CC2c2ccc(OC)c(OC)c2)C(=O)C1=O (centres undefined)	.	.	.	.	.	.	/	/
